In the array DNA melting data of Ke et al. (doi:10.1101/2024.01.08.574731):

Key:
[1] = melting temperature; fluorescence melt of hairpins on a sequencing array, two-state fit, raised by 9.35 °C to match UV melts; settings: sodium 0.088 M
Method in brief: (§1)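 Cy3 fluorescence of library hairpins on a sequenced MiSeq flow cell, with annealed Cy3 and quencher oligos, was imaged in 50 mM Na-HEPES pH 8.0, 25 mM NaCl in 2.5 °C steps up to 60 °C. Signals were normalised to pre-quench Cy3 and to control variants. Melting temperature and folding enthalpy came from bootstrapped two-state fits, inverse-variance combined over four replicates. Fitted temperatures were raised by 9.35 °C to match UV melts.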

[2] = folding enthalpy; higher = less favourable; fluorescence melt of hairpins on a sequencing array, two-state fit; settings: sodium 0.088 M
Method in brief: as §1

| Sequence | Tm [1] [°C] | folding enthalpy [2] [kcal/mol] |
| --- | --- | --- |
| GCCATTACGAAAGTAGGC (((..(((....)))))) | 42.2 | -25.6 |
| GATCGAGCTCTCGATC ((((((....)))))) | 55.2 | -39.1 |
| GATCGGCAAACCGATC ((((((....)))))) | 56.5 | -36.1 |
| GCTGTATCGAAAGATAGC (((..(((....)))))) | 33.7 | -18.4 |
| GCAGACGAAAGTCCGTGC ((((((....)))..))) | 38.6 | -15.1 |
| GCTCACCGAAAGGTAGC (((.(((....)))))) | 50.2 | -22.4 |
| GCTAGCGGAAACACTAGC (((((.(....).))))) | 45.7 | -32.2 |
| GCATCCGAAAGGAATGC ((((((....))).))) | 55.4 | -32.3 |
| GGCCATGGAAACATGGTC (.(((((....))))).) | 54.9 | -36.2 |
| GATCATGCATATGATC ((((((....)))))) | 55.4 | -55.8 |
| GCGGACGAAAGTCGCCGC ((((((....)))..))) | 52.4 | -18.1 |
| ATAGGGAAACCTAT (((((....))))) | 32.4 | -11.2 |
| GATCGTCAATACGATC ((((((....)))))) | 54.6 | -39.2 |
| GATCGTTTCGACGATC ((((((....)))))) | 57.7 | -43.1 |
| GTCAACGGAAACATTGAC (((((.(....).))))) | 35.6 | -26.4 |
| GATGATGGAAACATCGTC ((.((((....)))).)) | 47.4 | -32.3 |
| GACGTGGGAAACCGCGTC ((((.((....)).)))) | 61.5 | -43.8 |
| GTTGACGAAAGTCAGAAC ((((((....)))..))) | 36.5 | -10.4 |
| GGGCGGCGAAAGCCCCCC (((.(((....))).))) | 63.9 | -16.6 |
| GATCCAAGATTGGATC ((((((....)))))) | 50.3 | -40 |
| GATCCGCTGACGGATC ((((((....)))))) | 60.7 | -38 |
| GTCTGTCGAAAGACTGAC (((.(((....))).))) | 54.4 | -39.4 |
| GATCATCCTGATGATC ((((((....)))))) | 54.5 | -41.7 |
| GCGGGTGTCCGC ((((....)))) | 58.2 | -22.8 |

| Sequence | Tm [1] [°C] | folding enthalpy [2] [kcal/mol] |
| --- | --- | --- |
| GATCGATCCATCGATC ((((((....)))))) | 56.7 | -49.1 |
| GAGGGCGAAAGCCGACTC ((((((....)))..))) | 44.6 | -13 |
| GTGCACGGAAACGCGCAC ((((.((....)).)))) | 57.7 | -49 |
| GGTAGCTCGAAAGAGACC (((..(((....)))))) | 28.3 | -11.7 |
| GTACCCGAAAGGGCTAC ((((((....))).))) | 40.2 | -15.3 |
| GATCTCACAGAGATC ((((((...)))))) | 56.1 | -39.3 |
| GCTCACGAAAGTGCAGC ((((((....))).))) | 52 | -22.9 |
| GCAACGCGAAAGCGCAGC ((..(((....)))..)) | 48.1 | -11.7 |
| GCTCACGGAAACGTGGGC ((.((((....)))).)) | 59.6 | -47.8 |
| GCGTGCGGAAACACACGC (((((.(....).))))) | 58.5 | -40.2 |
| GACCGTGGAAACACGGCC (.(((((....))))).) | 50.9 | -13.2 |
| GTCCTGTCGAAAGACGAC (((..(((....)))))) | 34.1 | -11.2 |
| GTAGAGACGAAAGTCTAC (((..(((....)))))) | 36 | -11.7 |
| GTAGAACGAAAGTTATAC (((.(((....))).))) | 44.1 | -33.9 |
| GAATTGCGAAAGCAGTTC (((.(((....))).))) | 51.5 | -30.3 |
| GCTTCCGAAAGGACAGC ((((((....))).))) | 47.8 | -24.4 |
| GTCAATGGAAACATTGGC (.(((((....))))).) | 48.4 | -27.7 |
| GGGATCCGAAAGGACCCC (((.(((....))).))) | 59.1 | -35.2 |
| GGCAACGGAAACATCGCC (((.(.(....).).))) | 24.5 | -16.7 |
| GTATACGAAAGTATGTAC ((((((....)))..))) | 30.6 | -12.4 |
| GGGCGTGGAAACACGTCC ((.((((....)))).)) | 62.1 | -36.1 |
| GCAAACCCGAAAGGGTGC (((..(((....)))))) | 51.7 | -17.5 |
| GTGTTCCCGAAAGGGCAC (((..(((....)))))) | 46.1 | -22.4 |
| GATCGGCCCCCCGATC ((((((....)))))) | 56.1 | -37.1 |

| Sequence | Tm [1] [°C] | folding enthalpy [2] [kcal/mol] |
| --- | --- | --- |
| GAATCGGGAAACTGATTC (((((.(....).))))) | 45.5 | -38.9 |
| TGGACGAAAGTCCA (((((....))))) | 67.5 | -19.4 |
| CGAAGCGGAAACGCCTCG (((.(((....))).))) | 47.3 | -23.8 |
| GCCGCCGCGAAAGCGGGC (((..(((....)))))) | 64 | -5.71 |
| GGTTACGAAAGTACACC ((((((....))).))) | 42.2 | -22.7 |
| GACGTCGGAAACGATGTC (((.(((....))).))) | 54.7 | -52.2 |
| CGTTGGCGGAAACGCACG (((..(((....)))))) | 41.1 | -14.6 |
| GTGCTGGGAAACTAGCGC (.(((.(....).))).) | 45.5 | -29.7 |
| GCACGGCGAAAGCAATGC (((..((....))..))) | 39.1 | -15.5 |
| ATGTAGAAATACAT (((((....))))) | 28.2 | -7.12 |
| GTTGTTGGAAACAACGAC ((.((((....)))).)) | 55.9 | -18.6 |
| GCGTGTCTACGC ((((....)))) | 57.8 | -25.8 |
| GTAAGAGGAAACTCTTAC (((((((....))))))) | 51 | -42.2 |
| GTCTGGGGAAACCTGGAC (((..((....))..))) | 41 | -23.9 |
| GCGTGGTGACGC ((((....)))) | 55.1 | -17.3 |
| GATCAGTGAGCTGATC ((((((....)))))) | 56.2 | -36.1 |
| GGGTTTGCGAAAGCACCC (((..(((....)))))) | 47.3 | -18.9 |
| GATCGGGGTTCCGATC ((((((....)))))) | 59 | -36.9 |
| GATGTCCCGAAAGGGATC (((..(((....)))))) | 33.6 | -9.1 |
| GTGGGTGGAAACATCCGC (.((.((....)).)).) | 44.2 | -26.3 |
| GCTCAGCGAAAGCAGCGC ((.(.((....)).).)) | 49.4 | -18 |
| GGACCCGAAAGGGACTCC ((((((....)))..))) | 54 | -13 |
| GTAGGTGGAAACATCTAC ((((.((....)).)))) | 42.4 | -31.3 |
| GTACCGAAAGGTAC (((((....))))) | 65.9 | -27 |

| Sequence | Tm [1] [°C] | folding enthalpy [2] [kcal/mol] |
| --- | --- | --- |
| GAAAATACGAAAGTATTC (((..(((....)))))) | 27.7 | -13.7 |
| GTGAGCCGAAAGGCCCAC (((.(((....))).))) | 55.3 | -23.3 |
| GTCCCCGAAAGGGGGAC ((((((....))).))) | 68.5 | -17.1 |
| GGCTATGGAAACATGGCC (((.(((....))).))) | 53.2 | -53.7 |
| GAGGTTGGAAACGACTTC ((.((.(....).)).)) | 35.2 | -24.9 |
| GCGGTGCGAAAGCATGGC ((..(((....)))..)) | 56.1 | -21.8 |
| GCAAACGGAAACGCTTGC ((((.((....)).)))) | 47.6 | -35.1 |
| GATCAGGTTTCTGATC ((((((....)))))) | 51.8 | -46.7 |
| GATCTTTGCGAAGATC ((((((....)))))) | 47.6 | -45.8 |
| GAAAACCGAAAGGTGTTC (((.(((....))).))) | 44.9 | -19.9 |
| GATAAGCGAAAGCTATC (((.(((....)))))) | 42.8 | -14.7 |
| GAGTGGGGAAACCTACTC ((((.((....)).)))) | 46.4 | -30.6 |
| GATCTACGCTAGATC ((((((...)))))) | 43.4 | -18.5 |
| GATCACTATGTGATC ((((((...)))))) | 61.1 | -38.8 |
| GATCTCGTCCGAGATC ((((((....)))))) | 60.5 | -38.4 |
| GCATCCGAAAGGATTTGC ((((((....)))..))) | 43.9 | -18.5 |
| GCCACTGGAAACAATGGC ((((.((....)).)))) | 42.2 | -26.7 |
| GATCACCGAAGTGATC ((((((....)))))) | 55.8 | -38.1 |
| GGGCACGGAAACGCACCC (((..((....))..))) | 35.6 | -20.2 |
| GTGAGAGGAAACTCTCAC (((((((....))))))) | 61.7 | -41.8 |
| GGGAGCCGAAAGGCCCC (((.(((....)))))) | 69 | -20.1 |
